{
  "source": "ChEMBL document CHEMBL4819032",
  "about": "“Structure-based design of highly selective 2,4,5-trisubstituted pyrimidine CDK9 inhibitors as anti-cancer agents” (Eur J Med Chem, 2021)",
  "key": {"HCT-116 [1]": {"system": "HCT-116", "test": "Growth inhibition of human HCT-116 cells after 48 hrs by MTT assay", "assay_type": "functional"}, "A2780 [2]": {"system": "A2780", "test": "Induction of cell cycle arrest in human A2780 cells assessed as accumulation at G2/M phase at 5 uM after 24 hrs by propidium iodide staining based flow cytometric analysis (reference value: 21.6%)", "assay_type": "functional", "summary_of_the_method": "(§1)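 4 × 10⁵ A2780 cells cultured 24 h in medium alone or with varying inhibitor concentrations, harvested into hypotonic fluorochrome solution (0.1% sodium citrate, 0.1% Triton X-100, propidium iodide, 100 ug/ml RNase A), and DNA content analysed by flow cytometry. Representative of three independent experiments.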"}, "Homo sapiens": {"species_on_record": "Homo sapiens", "test": "Selectivity index, ratio of Ki for inhibition of recombinant human full length […]"}, "MCF7": {"system": "MCF7", "test": "Growth inhibition of human MCF7 cells after 48 hrs by MTT assay", "assay_type": "functional"}, "A2780 [3]": {"system": "A2780", "test": "Induction of apoptosis in human A2780 cells assessed as necrotic cells at 2 uM after 24 hrs by Annexin V-FITC/PI staining based flow cytometric analysis (reference value: 3.6%)", "assay_type": "functional", "summary_of_the_method": "(§2)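 A2780 cells cultured 24 h in medium alone or with varying inhibitor concentrations, then stained with FITC-annexin V/PI per kit protocol and analysed by flow cytometry. Run in triplicate and repeated at least twice; significance by one-way ANOVA, p < 0.01.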"}, "A2780 [4]": {"system": "A2780", "test": "Induction of cell cycle arrest in human A2780 cells assessed as accumulation at G2/M phase at 1 uM after 24 hrs by propidium iodide staining based flow cytometric analysis (reference value: 21.6%)", "assay_type": "functional", "summary_of_the_method": "as §1"}, "A2780 [5]": {"system": "A2780", "test": "Induction of cell cycle arrest in human A2780 cells assessed as accumulation at G1/G0 phase at 0.5 uM after 24 hrs by propidium iodide staining based flow cytometric analysis (reference value: 56.7%)", "assay_type": "functional", "summary_of_the_method": "as §1"}, "[6]": {"target": "Cyclin-dependent kinase 7/ cyclin H (Homo sapiens, UniProt P50613)", "sequence (P51946 whole entry)": "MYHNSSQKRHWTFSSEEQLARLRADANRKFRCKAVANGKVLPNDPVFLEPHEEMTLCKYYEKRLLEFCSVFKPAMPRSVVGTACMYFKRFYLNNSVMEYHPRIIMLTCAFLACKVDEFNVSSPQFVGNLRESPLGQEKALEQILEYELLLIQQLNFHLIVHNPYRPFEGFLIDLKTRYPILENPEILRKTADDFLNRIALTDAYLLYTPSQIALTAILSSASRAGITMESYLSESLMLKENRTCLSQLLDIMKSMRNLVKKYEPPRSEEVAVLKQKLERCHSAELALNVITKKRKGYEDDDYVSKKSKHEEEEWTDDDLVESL", "sequence (P50613 whole entry)": "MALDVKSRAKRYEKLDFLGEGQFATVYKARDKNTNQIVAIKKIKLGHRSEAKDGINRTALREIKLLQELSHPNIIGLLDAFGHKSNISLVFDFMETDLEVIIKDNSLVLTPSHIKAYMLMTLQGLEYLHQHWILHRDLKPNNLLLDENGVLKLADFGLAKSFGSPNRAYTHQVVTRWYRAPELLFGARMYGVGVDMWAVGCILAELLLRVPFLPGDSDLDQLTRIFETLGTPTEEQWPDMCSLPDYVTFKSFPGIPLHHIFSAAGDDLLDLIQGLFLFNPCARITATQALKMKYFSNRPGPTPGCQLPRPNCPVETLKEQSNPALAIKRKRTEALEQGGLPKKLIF", "test": "Inhibition of recombinant human full length CDK7/Cyclin H using peptide as substrate incubated for 40 mins in presence of [gamma-33P]-ATP by scintillation counting method", "assay_type": "protein-complex assay", "summary_of_the_method": "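Radiometric kinase assay with ATP at each kinase's Km(app). IC50 values come from 10-point dose-response curves, and apparent Ki is calculated from IC50 and the kinase's Km(ATP).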"}, "A2780 [7]": {"system": "A2780", "test": "Induction of apoptosis in human A2780 cells assessed as necrotic cells at 1 uM after 24 hrs by Annexin V-FITC/PI staining based flow cytometric analysis (reference value: 3.6%)", "assay_type": "functional", "summary_of_the_method": "as §2"}, "[8]": {"target": "T1, Serine/threonine-protein kinase Nek2 (Homo sapiens) (UniProt P51955)", "T1 sequence (whole entry)": "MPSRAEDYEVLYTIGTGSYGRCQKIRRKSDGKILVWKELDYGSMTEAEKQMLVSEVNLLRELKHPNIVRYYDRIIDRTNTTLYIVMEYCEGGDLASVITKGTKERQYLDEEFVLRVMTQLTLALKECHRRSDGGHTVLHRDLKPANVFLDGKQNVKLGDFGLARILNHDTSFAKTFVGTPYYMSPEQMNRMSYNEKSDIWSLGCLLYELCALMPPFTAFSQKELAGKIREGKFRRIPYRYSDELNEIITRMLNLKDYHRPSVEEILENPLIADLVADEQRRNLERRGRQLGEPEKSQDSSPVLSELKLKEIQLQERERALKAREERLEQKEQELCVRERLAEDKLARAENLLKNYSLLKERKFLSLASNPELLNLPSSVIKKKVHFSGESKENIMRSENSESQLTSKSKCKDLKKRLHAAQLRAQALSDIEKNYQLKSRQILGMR", "test": "Inhibition of recombinant human full length NEK2 using myelin basic protein as substrate incubated for 40 mins by scintillation counting method", "summary_of_the_method": "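The 60-kinase diversity panel was run as a radiometric assay with ATP at each kinase's Km(app). Compound was tested at one fixed concentration across all kinases.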"}, "A2780 [9]": {"system": "A2780", "test": "Induction of cell cycle arrest in human A2780 cells assessed as accumulation at pre-G1 phase at 5 uM after 24 hrs by propidium iodide staining based flow cytometric analysis (reference value: 1.2%)", "assay_type": "functional"}, "A549": {"system": "A549", "test": "Growth inhibition of human A549 cells after 48 hrs by MTT assay", "assay_type": "functional"}, "HCT-116 [10]": {"system": "HCT-116", "test": "Induction of apoptosis in human HCT-116 cells assessed as increase in cleaved-PARP protein expression at 0.5 to 5 uM after 24 hrs by Western blot analysis", "assay_type": "functional, cell-based", "details": "dose 0.5-5 µM"}, "A2780 [11]": {"system": "A2780", "test": "Induction of cell cycle arrest in human A2780 cells assessed as accumulation at S phase at 0.5 uM after 24 hrs by propidium iodide staining based flow cytometric analysis (reference value: 20%)", "assay_type": "functional", "summary_of_the_method": "as §1"}, "A2780 [12]": {"system": "A2780", "test": "Induction of cell cycle arrest in human A2780 cells assessed as accumulation at G2/M phase at 2 uM after 24 hrs by propidium iodide staining based flow cytometric analysis (reference value: 21.6%)", "assay_type": "functional", "summary_of_the_method": "as §1"}, "A2780 [13]": {"system": "A2780", "test": "Induction of cell cycle arrest in human A2780 cells assessed as accumulation at S phase at 1 uM after 24 hrs by propidium iodide staining based flow cytometric analysis (reference value: 20%)", "assay_type": "functional", "summary_of_the_method": "as §1"}, "A2780 [14]": {"system": "A2780", "test": "Induction of cell cycle arrest in human A2780 cells assessed as accumulation at G1/G0 phase at 1 uM after 24 hrs by propidium iodide staining based flow cytometric analysis (reference value: 56.7%)", "assay_type": "functional", "summary_of_the_method": "as §1"}, "A2780 [15]": {"system": "A2780", "test": "Induction of apoptosis in human A2780 cells assessed as viable cells at 0.5 uM after 24 hrs by Annexin V-FITC/PI staining based flow cytometric analysis (reference value: 92%)", "assay_type": "functional", "details": "read-out: Activity", "summary_of_the_method": "as §2"}, "A2780 [16]": {"system": "A2780", "test": "Induction of apoptosis in human A2780 cells assessed as early apoptotic cells at 2 uM after 24 hrs by Annexin V-FITC/PI staining based flow cytometric analysis (reference value: 1.6%)", "assay_type": "functional", "summary_of_the_method": "as §2"}, "A2780 [17]": {"system": "A2780", "test": "Induction of apoptosis in human A2780 cells assessed as early apoptotic cells at 0.5 uM after 24 hrs by Annexin V-FITC/PI staining based flow cytometric analysis (reference value: 1.6%)", "assay_type": "functional", "summary_of_the_method": "as §2"}, "MDA-MB-468": {"system": "MDA-MB-468", "test": "Growth inhibition of human MDA-MB-468 cells after 48 hrs by MTT assay", "assay_type": "functional"}, "A2780 [18]": {"system": "A2780", "test": "Induction of apoptosis in human A2780 cells assessed as late apoptotic cells at 0.5 uM after 24 hrs by Annexin V-FITC/PI staining based flow cytometric analysis (reference value: 2.8%)", "assay_type": "functional", "summary_of_the_method": "as §2"}, "A2780 [19]": {"system": "A2780", "test": "Induction of apoptosis in human A2780 cells assessed as early apoptotic cells at 1 uM after 24 hrs by Annexin V-FITC/PI staining based flow cytometric analysis (reference value: 1.6%)", "assay_type": "functional", "summary_of_the_method": "as §2"}, "A2780 [20]": {"system": "A2780", "test": "Induction of apoptosis in human A2780 cells assessed as late apoptotic cells at 1 uM after 24 hrs by Annexin V-FITC/PI staining based flow cytometric analysis (reference value: 2.8%)", "assay_type": "functional", "summary_of_the_method": "as §2"}, "A2780 [21]": {"system": "A2780", "test": "Induction of cell cycle arrest in human A2780 cells assessed as accumulation at S phase at 2 uM after 24 hrs by propidium iodide staining based flow cytometric analysis (reference value: 20%)", "assay_type": "functional", "summary_of_the_method": "as §1"}, "HCT-116 [22]": {"system": "HCT-116", "test": "Induction of apoptosis in human HCT-116 cells assessed as increase in p53 protein expression at 0.5 to 5 uM after 24 hrs by Western blot analysis", "assay_type": "functional, cell-based", "details": "dose 0.5-5 µM"}, "HCT-116 [23]": {"system": "HCT-116", "test": "Induction of apoptosis in human HCT-116 cells assessed as reduction in XIAP protein expression after 24 hrs by Western blot analysis", "assay_type": "functional, cell-based", "details": "dose 0.5-5 µM"}},
  "note": "Active and inactive are the calls of the source. The calls are words filed in the database; no cut-off is given here.",
  "data": [
    {"smiles": "CNc1nc(C)c(-c2nc(Nc3cccc(N4CCN5CCC4CC5)c3)ncc2C)s1", "values": [
      {"measurement": "GI50", "setting": "HCT-116 [1]", "result": 1.07, "unit": "µM"},
      {"measurement": "Activity", "setting": "A2780 [2]", "result": 23.5, "unit": "%"},
      {"measurement": "Ratio Ki", "setting": "Homo sapiens", "result": 100},
      {"measurement": "GI50", "setting": "MCF7", "result": 1.34, "unit": "µM"},
      {"measurement": "Activity", "setting": "A2780 [3]", "result": 2.5, "unit": "%"},
      {"measurement": "Activity", "setting": "A2780 [4]", "result": 34.2, "unit": "%"},
      {"measurement": "Activity", "setting": "A2780 [5]", "result": 59.8, "unit": "%"},
      {"measurement": "Ki", "setting": "[6]", "result": 0.546, "unit": "µM"},
      {"measurement": "Activity", "setting": "A2780 [7]", "result": 3, "unit": "%"},
      {"measurement": "inhibition", "setting": "[8]", "result": "Active"},
      {"measurement": "Activity", "setting": "A2780 [9]", "result": 34, "unit": "%"},
      {"measurement": "GI50", "setting": "A549", "result": 1.54, "unit": "µM"},
      {"measurement": "Activity", "setting": "HCT-116 [10]", "result": "Active"},
      {"measurement": "Activity", "setting": "A2780 [11]", "result": 15.3, "unit": "%"},
      {"measurement": "Activity", "setting": "A2780 [12]", "result": 56.5, "unit": "%"},
      {"measurement": "Activity", "setting": "A2780 [13]", "result": 7.6, "unit": "%"},
      {"measurement": "Activity", "setting": "A2780 [14]", "result": 50.5, "unit": "%"},
      {"measurement": "viability at 0.5 µM", "setting": "A2780 [15]", "result": 88.3, "unit": "%"},
      {"measurement": "Activity", "setting": "A2780 [16]", "result": 14.4, "unit": "%"},
      {"measurement": "Activity", "setting": "A2780 [17]", "result": 3.6, "unit": "%"},
      {"measurement": "GI50", "setting": "MDA-MB-468", "result": 1.46, "unit": "µM"},
      {"measurement": "Activity", "setting": "A2780 [18]", "result": 6.2, "unit": "%"},
      {"measurement": "Activity", "setting": "A2780 [19]", "result": 9.3, "unit": "%"},
      {"measurement": "Activity", "setting": "A2780 [20]", "result": 13.1, "unit": "%"},
      {"measurement": "Activity", "setting": "A2780 [21]", "result": 8.3, "unit": "%"},
      {"measurement": "Activity", "setting": "HCT-116 [22]", "result": "Active"},
      {"measurement": "Activity", "setting": "HCT-116 [23]", "result": "Dose-Dependent Effect"}
    ]}
  ]
}
